Cneo AK release: causes C. neoformans cell lysis. adenylate kinase release luminescence, 4 h; normalised: neutral wells 0, clomiphene wells 100. AID 651654. lysis activity, % at 15 µM. 360,000 tested, 0.2% active;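 active = mean lysis activity across replicates of at least 80%, whatever share of replicates individually reach that level; inactive = mean lysis activity below 80%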
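read-out = cell lysis signal | test system = log-phase Cryptococcus neoformans yeast cells | input = cells at 5 × 10^6 per mL | medium = fresh YPD growth medium | signal = luminescent adenylate kinase detection reagent | timing = 4 h at 37 °C static, read 1 h later | dosing = single dose | controls = Clomiphene as positive lysis control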
DENV2 CPE rescue: inhibitors of DENV2 cytopathic effect | CPE inhibition, % at 9.99 µM | DENV2-infected cells, cytopathic effect rescue, plate reader | 350,000 tested, 1.7% active; in the data active = CPE inhibition above about 20%, passing the limit was not always enough; inconclusive = no clear call, values can overlap the other calls; tested in BHK-21 cells
PGC1a acetyl inh: PGC1a acetylation modulation, inhibitor mode; inhibition, % at 15.6 µM; U2OS PGC1a acetylation, AlphaScreen anti-acetyl-lysine; with virally co-expressed GCN5 acetyltransferase; AID 651687; 350,000 tested, 0.17% active;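 active = every replicate shows inhibition of at least 40%; inconclusive = mean inhibition at least 40% but some replicate below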
CFTR F508del cor: correctors of CFTR F508del function in bronchial epithelial cells; 350,000 tested, 0.36% active; CFBE cells, YFP halide quenching; stimulated with forskolin plus potentiator P3; % fluorescence drop versus neutral controls; activity (quench increase), % at 7.58 µM; AID 720511;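 active = mean added fluorescence quench of at least 8% versus neutral control, with both replicates also reaching 8%; inconclusive = only one of the mean or replicate conditions met; inactive = mean below 8% and not both replicates reaching 8%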;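 note: cells transiently co-express mutant CFTR-F508del with the halide-sensitive YFP; corrector assay measuring rescue of mutant channel to the surface after 24 h compound exposure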
FN deposition inh: fibronectin deposition inhibition | AH1F fibroblasts, Alexa488-fibronectin deposition fluorescence, overnight | inhibition, % at 12.6 µM | 350,000 tested, 0.086% active | AID 743247;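 active = mean inhibition across replicates of 30% or more, regardless of how many single replicates reach that level; inconclusive = mean under 30% yet at least half of replicates reach 30%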
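Test system: AH1F fibroblast monolayer depositing Alexa488-labelled fibronectin into matrix. Input: 10000 cells per well. Technique: fluorescence, ex 485 nm, em 525 nm. Buffer or medium: DMEM plus 2% serum, read in PBS. Timing: 1 h cell adhesion before compound, then overnight fibronectin incubation. Compound: single dose, pinned. Read-out basis: inhibition from reduced deposited-fibronectin fluorescence.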
Xi reactivation: reactivates the inactive X chromosome in mouse fibroblasts | XiGFP mouse fibroblasts, % GFP-positive cells imaging, 3 d; cells co-treated with 5-aza-dC sensitizer; scaled so ellipticine positive control = 100% | 360,000 tested, 0.055% active | activation, % at 7.58 µM;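 active = mean normalized replicate activation at least 10% and every replicate at or above 10%; inconclusive = only one of the two criteria met; inactive = mean below 10% and not all replicates reach 10%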
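System: 68-5-11 XiGFP fibroblast line | Buffer or medium: DMEM containing 5-aza-dC | Compound: Single point | Times: Compounds 3 days, fix/stain 15 min at room temperature | Benchmarks: Positive control ellipticine, 6 µM final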
A number is an active result; i = inactive; ? = inconclusive; nt = not tested or not shown; + = active, no number; ! = a repeat was not active. In the library only some 1.9% were active in any assay of this set; here they are far more common.

SMILES	Cneo AK release	DENV2 CPE rescue	PGC1a acetyl inh	CFTR F508del cor	FN deposition inh	Xi reactivation
CN1CCN(C(=O)C[C@@H]2CC[C@H]3[C@@H](COC[C@@H](O)CN3Cc3cccc(Cl)c3)O2)CC1	i	27.1	i	i	i	i
O=C(Nc1ccc2cn[nH]c2c1)c1c(Cl)cccc1Cl	i	nt	i	nt	nt	i
COc1cc(C(=S)N2CCCC2)ccc1OCc1ccc(C)cc1	i	47	nt	i	i	i
CC(=O)N1Cc2cc(C(=O)NCC(F)(F)F)nc(-c3cccc(-c4cccnc4)c3)c2[C@@H]1CCO	nt	?	i	8.9!	i	i
CC1=CC(=O)[C@@H](O)[C@@H](c2ccccc2Br)N1C	i	i	i	i	+	i
CC(=O)n1cc([C@H]2C=C(C(=O)N3CCN(Cc4ccc5c(c4)OCO5)CC3)O[C@@H](OCc3ccc(CO)cc3)C2)c2ccccc21	i	24.3	i	i	i	i
CC(=O)n1cc([C@H]2C=C(C(=O)N3CCN(Cc4ccccc4)CC3)O[C@@H](OCc3ccc(CO)cc3)C2)c2ccccc21	i	i	i	i	i	i
C[C@@H]1CN([C@H](C)CO)C(=O)c2cc(NS(=O)(=O)c3ccc(Cl)cc3)ccc2O[C@H]1CN(C)C(=O)Nc1ccccc1	i	i	i	i	nt	i
COc1ccc2c3c(n(C)c2c1)[C@@H](CO)N(S(C)(=O)=O)CC31CN(C(=O)C2CC2)C1	nt	i	i	i	nt	i
C[C@@H]1CN([C@H](C)CO)C(=O)c2cc(C#Cc3ccccc3F)cnc2O[C@@H]1CN(C)C(=O)c1ccc2c(c1)OCO2	i	i	i	i	i	i
CCC(=O)N1[C@@H]2c3cccc(=O)n3C[C@@H]2[C@@H](CO)[C@@H]1C(=O)N[C@H](C)c1ccccc1	nt	i	i	i	nt	i
O=C(C[C@@H]1CC[C@H]2[C@@H](COC[C@@H](O)CN2Cc2cccc(Cl)c2)O1)N1CCOCC1	i	89.7	i	i	i	i
Cc1ccc(S(=O)(=O)N2CCOCC2)cc1NC(=O)CSc1ccccn1	i	i	i	i	i	i
Fc1ccc(CCN2CCN=C2Nc2ccccc2)cc1	i	124.4	i	i	i	i
O=C(c1cccc(F)c1)N1C[C@H]2[C@@H](c3ccccc31)[C@@H](CO)N2Cc1cocn1	99.8	i	i	i	i	i
C[C@@H]1CN([C@H](C)CO)C(=O)c2cc(NC(=O)Cn3cnnn3)ccc2O[C@@H]1CN(C)C(=O)Nc1ccc(F)cc1	i	i	i	i	i	i
CC(=O)N(C)C[C@H]1Oc2ncc(-c3cncnc3)cc2C(=O)N([C@@H](C)CO)C[C@H]1C	i	i	i	i	nt	i
CC(C)NC(=O)Nc1ccc2c(c1)C(=O)N([C@@H](C)CO)C[C@@H](C)[C@@H](CN(C)C(=O)NC(C)C)OCCCC[C@@H](C)O2	113.5	i	nt	i	i	i
CCCC#Cc1ccc2c(c1)[C@@H]1[C@@H](CCN1S(=O)(=O)c1ccccc1F)[C@@H](CO)N2	nt	i	nt	i	i	i
C[C@@H]1CN([C@@H](C)CO)C(=O)c2cccc(NS(C)(=O)=O)c2O[C@@H]1CN(C)C(=O)Nc1ccc2c(c1)OCO2	88	i	i	i	nt	i
Cc1ccc(NC(=O)CN(C)C(=O)c2ccc(NS(=O)(=O)c3ccc4[nH]c(=O)[nH]c4c3)cc2)cc1	i	i	i	i	i	i
C[C@H](CO)N1C[C@H](C)[C@@H](CN(C)C(=O)Nc2ccc(C(F)(F)F)cc2)OCCCC[C@H](C)Oc2ccc(NS(=O)(=O)c3ccccc3)cc2C1=O	i	41	i	i	i	i
COCCCNc1ccn2nc(-c3ccc(Cl)cc3)cc2n1	i	30	nt	i	i	i
C[C@H]1CN([C@@H](C)CO)C(=O)c2cc(NC(=O)Nc3ccccc3)ccc2O[C@@H]1CN(C)S(=O)(=O)c1ccc(Cl)cc1	i	i	i	i	nt	i
CO[C@H]1CN(C)C(=O)c2ccc(NC(C)=O)cc2OC[C@@H](C)N(S(=O)(=O)c2cn(C)cn2)C[C@@H]1C	i	26	i	i	i	i
SMILES	Cneo AK release	DENV2 CPE rescue	PGC1a acetyl inh	CFTR F508del cor	FN deposition inh	Xi reactivation
Cc1ccc(-c2ccc3c(c2)O[C@H](CN(C)Cc2ccccn2)[C@@H](C)CN([C@@H](C)CO)S3(=O)=O)cc1	i	i	i	11.6	nt	i
O=C(c1ccncc1)N1C[C@H]2[C@@H](c3ccccc31)[C@H](CO)N2C(=O)c1ccncc1	i	i	i	i	nt	i
O=C(C1=C[C@@H](c2ccccc2)C[C@@H](OCc2ccc(CO)cc2)O1)N1CCN(Cc2ccc3c(c2)OCO3)CC1	i	i	i	8.8!	i	i
C[C@H]1CN([C@@H](C)CO)C(=O)c2cc(-c3ccc(C#N)cc3)cnc2O[C@H]1CN(C)C(=O)Nc1ccc(F)cc1	i	i	i	i	i	i
O=C(CC1S/C(=N/N=C/c2c[nH]c3ccc(OCc4ccccc4)cc23)NC1=O)Nc1ccccc1 (configuration not stated)	nt	nt	nt	nt	i	i
CC(=O)c1cc2c(cc1NS(=O)(=O)c1ccccc1C)OCO2	nt	i	nt	i	i	i
COc1ccc2c3c([nH]c2c1)[C@@H](CO)N(C(=O)c1ccncc1)CC31CCN(C(=O)C2CCC2)CC1	nt	i	i	i	nt	i
Cc1ccc(Cc2c(-c3cccc(Br)c3)nc3c4ccccc4ccn23)cc1	nt	39	nt	i	i	i
NC(=O)C1CCN(C(=O)C2CC(=O)N(c3ccc4c(c3)OCCO4)C2)CC1 (configuration not stated)	i	24	nt	i	i	i
O=C(NCc1ccccc1)OC1CC2CC1[C@H]1CCCCN1C2=O (some centres not stated)	nt	i	nt	i	i	i
C[C@@H]1CN([C@@H](C)CO)C(=O)c2cc(NC(=O)c3ccncc3)ccc2O[C@@H](C)CCCCO[C@@H]1CN(C)C(=O)Nc1ccc(C(F)(F)F)cc1	nt	54.7	i	i	i	i
CO[C@@H]1CN(C)C(=O)c2ccc(NC(C)=O)cc2OC[C@@H](C)N(S(C)(=O)=O)C[C@H]1C	i	94	nt	nt	i	i
O=C(C[C@@H]1CC[C@H](NC(=O)Cc2ccccn2)[C@H](CO)O1)NCCc1ccccc1	80.6	i	i	i	nt	i
CCCC#Cc1cnc2c(c1)C(=O)N([C@@H](C)CO)C[C@@H](C)[C@H](CN(C)C(=O)C1CCC1)O2	i	i	i	i	nt	i
O=C(C[C@@H]1CC[C@H]2[C@@H](COC[C@H](O)CN2Cc2ccccc2)O1)N[C@@H]1CCN(Cc2ccccc2)C1	i	39	i	i	i	i
Cc1ccc2c(c1)-n1c(nc3ccc(C)cc3c1=O)C(Cc1ccc(O)cc1)NC2=O (configuration not stated)	nt	33.2	nt	i	i	i
O=c1[nH]c(=O)n(C2C[C@H](O)[C@@H](CO)O2)cc1C(F)(F)F (some centres not stated)	i	i	i	i	i	i

Screening data (PubChem BioAssay)
